Key:
Rattus norvegicus [1] = experiment: Antihypertensive activity in spontaneous hypertensive rat assessed as reduction in systolic blood pressure at 20 mg/kg/day, po for 7 days (reference value: 121.2 +/- 4.5 mmHg); assay type: functional, Artery
Procedure, shortened: (§1)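 Male SHR, 13 weeks old, received 20 mg/kg orally once daily for 14 days. Noninvasive tail-cuff plethysmography 4 h post-dose gave systolic pressure, diastolic pressure and heart rate. Measurements were made at baseline and on days 1, 3, 5, 7, 11 and 14. n = 6, mean ± SEM.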

Rattus norvegicus [2] = experiment: Antihypertensive activity in spontaneous hypertensive rat assessed as reduction in systolic blood pressure at 20 mg/kg/day, po for 14 days (reference value: 121.2 +/- 4.5 mmHg); assay type: functional, Artery; procedure, shortened: as §1
Rattus norvegicus [3] = experiment: Antihypertensive activity in spontaneous hypertensive rat assessed as reduction in diastolic blood pressure at 20 mg/kg/day, po for 7 days (reference value: 72.6 +/- 4.7 mmHg); assay type: functional, Artery; procedure, shortened: as §1
Rattus norvegicus [4] = experiment: Antihypertensive activity in spontaneous hypertensive rat assessed as reduction in diastolic blood pressure at 20 mg/kg/day, po for 14 days (reference value: 72.6 +/- 4.7 mmHg); assay type: functional, Artery; procedure, shortened: as §1
Rattus norvegicus [5] = experiment: Effect on heart rate in spontaneous hypertensive rat at 20 mg/kg/day, po for 7 days (reference value: 383 +/- 21 bpm); assay type: organism-based; set-up: route oral; conditions: in vivo, 168 h; procedure, shortened: as §1
Rattus norvegicus [6] = experiment: Effect on heart rate in spontaneous hypertensive rat at 20 mg/kg/day, po for 14 days (reference value: 383 +/- 21 bpm); assay type: organism-based; set-up: route oral; conditions: in vivo, 336 h; procedure, shortened: as §1
[7] = molecular target: T1, Adenosine receptor A1 (Homo sapiens) (UniProt P30542); experiment: Displacement of [3H]CCPA from human recombinant A1 receptor expressed in CHO cells at 10 uM; assay type: cell-based
T1 sequence (whole entry): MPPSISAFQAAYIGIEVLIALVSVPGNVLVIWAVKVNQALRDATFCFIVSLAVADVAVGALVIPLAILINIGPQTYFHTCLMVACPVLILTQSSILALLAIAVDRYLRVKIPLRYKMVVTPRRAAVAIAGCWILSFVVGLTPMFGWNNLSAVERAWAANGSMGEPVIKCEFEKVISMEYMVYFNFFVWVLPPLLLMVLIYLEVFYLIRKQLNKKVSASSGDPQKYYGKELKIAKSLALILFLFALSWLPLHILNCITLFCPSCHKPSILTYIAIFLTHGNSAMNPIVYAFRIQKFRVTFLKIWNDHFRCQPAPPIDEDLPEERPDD
Procedure, shortened: (§2)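 Radioligand competition binding used agonist radioligands at these levels: [3H]CCPA 1 nM for A1, [3H]CGS21680 6 nM for A2A, and [125I]AB-MECA 0.15 nM for A3. Results are expressed as percent inhibition of control specific binding: 100 − (measured specific binding / control specific binding × 100).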

[8] = molecular target: Adenosine receptor A2a (Homo sapiens) (UniProt P29274); experiment: Displacement of [3HCGS21680 from human recombinant A2A receptor expressed in HEK293 cells at 10 uM; assay type: cell-based; procedure, shortened: as §2
Sequence of Adenosine receptor A2a (Homo sapiens) (P29274 whole entry): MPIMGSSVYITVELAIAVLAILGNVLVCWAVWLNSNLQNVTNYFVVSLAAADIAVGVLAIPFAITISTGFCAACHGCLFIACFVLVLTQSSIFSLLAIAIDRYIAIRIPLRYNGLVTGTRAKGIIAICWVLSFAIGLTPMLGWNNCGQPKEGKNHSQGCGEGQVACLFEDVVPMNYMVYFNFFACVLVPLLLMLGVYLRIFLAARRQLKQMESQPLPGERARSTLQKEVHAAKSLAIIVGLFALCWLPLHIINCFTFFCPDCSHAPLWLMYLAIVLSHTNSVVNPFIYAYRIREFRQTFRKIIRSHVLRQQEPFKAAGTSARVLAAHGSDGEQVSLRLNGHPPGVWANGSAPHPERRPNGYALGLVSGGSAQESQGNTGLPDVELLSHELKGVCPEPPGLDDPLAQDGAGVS

[9] = molecular target: T2, Adenosine receptor A3 (Homo sapiens) (UniProt P0DMS8); experiment: Displacement of [[125I]AB-MECA from human recombinant A3 receptor expressed in HEK293 cells at 10 uM; assay type: cell-based; procedure, shortened: as §2
T2 sequence (whole entry): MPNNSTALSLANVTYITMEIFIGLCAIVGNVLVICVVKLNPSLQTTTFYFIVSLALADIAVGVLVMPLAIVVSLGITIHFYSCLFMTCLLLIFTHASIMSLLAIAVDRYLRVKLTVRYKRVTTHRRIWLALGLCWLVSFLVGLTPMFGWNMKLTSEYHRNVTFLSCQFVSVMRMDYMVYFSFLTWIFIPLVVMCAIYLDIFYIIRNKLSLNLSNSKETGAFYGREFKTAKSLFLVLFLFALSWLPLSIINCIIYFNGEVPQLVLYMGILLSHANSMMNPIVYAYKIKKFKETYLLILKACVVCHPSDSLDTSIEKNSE

Aorta [10] = experiment: Vasorelaxation activity in WKY rat aortic rings with denuded endothelium assessed as reduction in phenylephrine-induced contraction relative to untreated control; assay type: functional; set-up: scale not given: the % may be the effect or the level left
Procedure, shortened: (§3)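 Isolated thoracic aortic rings from WKY rats were studied by isometric tension recording. Endothelium was judged intact when acetylcholine gave >80% relaxation, and was removed mechanically where stated. Rings were precontracted with a single phenylephrine concentration (10), then exposed to cumulative test concentrations (1–300). DMSO served as control. L-NAME, ZM 241385 (100 nM) or glibenclamide (5 µM) were added 20 min before phenylephrine. IC50 was derived per experiment. n = 6, mean ± SEM.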

Aorta [11] = experiment: Vasorelaxation activity in WKY rat aortic rings with intact endothelium assessed as reduction in phenylephrine-induced contraction relative to untreated control; assay type: functional; set-up: scale not given: the % may be the effect or the level left; procedure, shortened: as §3
Aorta [12] = experiment: Vasorelaxation activity in WKY rat aortic rings with denuded endothelium assessed as reduction in phenylephrine-induced contraction in presence of 5 uM KATP channel blocker glibenclamide; assay type: functional; set-up: scale not given: the % may be the effect or the level left; procedure, shortened: as §3
Aorta [13] = experiment: Vasorelaxation activity in WKY rat aortic rings with intact endothelium assessed as reduction in phenylephrine-induced contraction in presence of 100 nM A2A antagonist ZM241385; assay type: functional; set-up: scale not given: the % may be the effect or the level left; procedure, shortened: as §3
Aorta [14] = experiment: Vasorelaxation activity in WKY rat aortic rings with intact endothelium assessed as reduction in phenylephrine-induced contraction in presence of 100 uM NOS inhibitor L-NAME; assay type: functional; set-up: scale not given: the % may be the effect or the level left; procedure, shortened: as §3
Aorta [15] = experiment: Vasorelaxation activity in WKY rat aortic rings with intact endothelium assessed as reduction in phenylephrine-induced contraction; assay type: functional, tissue-based; procedure, shortened: as §3
Rattus norvegicus [16] = experiment: Effect on heart rate in WKY rat at 10 mg/kg/day, ip for 7 days (reference value: 383 +/- 21 bpm); conditions: in vivo, 168 h
Rattus norvegicus [17] = experiment: Effect on heart rate in WKY rat at 10 mg/kg/day, ip for 14 days (reference value: 383 +/- 21 bpm); conditions: in vivo, 336 h
Rattus norvegicus [18] = experiment: Effect on diastolic blood pressure in WKY rat at 10 mg/kg/day, ip for 7 days (reference value: 72.6 +/- 4.7 mmHg); conditions: in vivo, 168 h
Rattus norvegicus [19] = experiment: Effect on systolic blood pressure in WKY rat at 10 mg/kg/day, ip for 7 days (reference value: 121.1 +/- 4.5 mmHg); conditions: in vivo, 168 h
Rattus norvegicus [20] = experiment: Effect on diastolic blood pressure in WKY rat at 10 mg/kg/day, ip for 14 days (reference value: 72.6 +/- 4.7 mmHg); conditions: in vivo, 336 h
Rattus norvegicus [21] = experiment: Effect on systolic blood pressure in WKY rat at 10 mg/kg/day, ip for 14 days (reference value: 121.1 +/- 4.5 mmHg); conditions: in vivo, 336 h
Rattus norvegicus [22] = experiment: Effect on heart rate in spontaneous hypertensive rat at 10 mg/kg/day, ip for 7 days (reference value: 419 +/- 11 bpm); conditions: in vivo, 168 h
Rattus norvegicus [23] = experiment: Effect on heart rate in spontaneous hypertensive rat at 10 mg/kg/day, ip for 14 days (reference value: 419 +/- 11 bpm); conditions: in vivo, 336 h
Rattus norvegicus [24] = experiment: Antihypertensive activity in spontaneous hypertensive rat assessed as reduction in systolic blood pressure at 10 mg/kg/day, ip for 7 days (reference value: 226 +/-11 mmHg); conditions: route intraperitoneal
Rattus norvegicus [25] = experiment: Antihypertensive activity in spontaneous hypertensive rat assessed as reduction in systolic blood pressure at 10 mg/kg/day, ip for 14 days (reference value: 226 +/-11 mmHg); conditions: route intraperitoneal
Rattus norvegicus [26] = experiment: Antihypertensive activity in spontaneous hypertensive rat assessed as reduction in diastolic blood pressure at 10 mg/kg/day, ip for 7 days (reference value: 175.9 +/-7.3 mmHg); conditions: route intraperitoneal
Rattus norvegicus [27] = experiment: Antihypertensive activity in spontaneous hypertensive rat assessed as reduction in diastolic blood pressure at 10 mg/kg/day, ip for 14 days (reference value: 175.9 +/-7.3 mmHg); conditions: route intraperitoneal

## O=C(N/N=C/c1ccc2c(c1)OCO2)c1cccs1
Rattus norvegicus [1]
  Activity: 109 mmHg
Rattus norvegicus [2]
  Activity: 109 mmHg
Rattus norvegicus [3]
  Activity: 79.4 mmHg
Rattus norvegicus [4]
  Activity: 88 mmHg
Rattus norvegicus [5]
  Activity: 379 bpm
Rattus norvegicus [6]
  Activity: 398 bpm
[7]
  inhibition: 29.1%
[8]
  inhibition: 47.5%
[9]
  inhibition: 67.5%
Aorta [10]
  Activity: 28.4%
Aorta [11]
  Activity: 100%
Aorta [12]
  Activity: 3.6%
Aorta [13]
  Activity: 8.3%
Aorta [14]
  Activity: 9.1%
Aorta [15]
  Activity: Dose-dependent effect
  IC50: 6.9 µM
Rattus norvegicus [16]
  Activity: 379 bpm
Rattus norvegicus [17]
  Activity: 398 bpm
Rattus norvegicus [18]
  Activity: 79.4 mmHg
Rattus norvegicus [19]
  Activity: 109 mmHg
Rattus norvegicus [20]
  Activity: 88 mmHg
Rattus norvegicus [21]
  Activity: 109 mmHg
Rattus norvegicus [22]
  Activity: 376 bpm
Rattus norvegicus [23]
  Activity: 344.8 bpm
Rattus norvegicus [24]
  Activity: 126.2 mmHg
Rattus norvegicus [25]
  Activity: 118 mmHg
Rattus norvegicus [26]
  Activity: 106.2 mmHg
Rattus norvegicus [27]
  Activity: 95.5 mmHg
